# Measurements from ChEMBL document CHEMBL4017515 (J Med Chem, 2017).
# Experiments:
# [1] = Aqueous solubility of compound; type: physicochemical
# Staphylococcus aureus [2] = assay: Growth inhibition of Staphylococcus aureus Newman at 0.2 mM measured after overnight incubation; conditions: 200 µM
# Staphylococcus aureus [3] = assay: Growth inhibition of Staphylococcus aureus USA400 MW2 at 0.2 mM measured after overnight incubation; conditions: 200 µM
# Staphylococcus aureus [4] = assay: Growth inhibition of Staphylococcus aureus USA300 LAC at 0.2 mM measured after overnight incubation; conditions: 200 µM
# Staphylococcus aureus [5] = assay: Growth inhibition of Staphylococcus aureus Mu50 at 0.2 mM measured after overnight incubation; conditions: 200 µM
# [6] = test system: Staphylococcus aureus LAC; assay: Inhibition of CrtN in Staphylococcus aureus USA300 LAC assessed as H2O2-induced bacterial death by measuring fold reduction in survival rate at 1 uM preincubated for 24 hrs followed by H2O2 addition measured after 30 mins by serial dilution method
# In short: (§1)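 Strain grown in TSB at 37 °C for 24 h with or without 1 μM compound, or with NAC. Cells washed in PBS and set at 4×10^6 CFU per 250 μL. H2O2 added to 1.5% final, then incubated 30 min at 37 °C with shaking at 250 rpm. Reaction quenched with 1000 U/mL catalase; survivors counted by serial dilution CFU on TSA/TSB.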
# [7] = test system: Staphylococcus aureus subsp. aureus MW2; assay: Inhibition of CrtN in Staphylococcus aureus USA400 MW2 assessed as H2O2-induced bacterial death by measuring fold reduction in survival rate at 1 uM preincubated for 24 hrs followed by H2O2 addition measured after 30 mins by serial dilution method; in short: as §1
# [8] = test system: Staphylococcus aureus LAC; assay: Inhibition of CrtN in Staphylococcus aureus USA300 LAC assessed as bacterial death by measuring survival rate measured after 6 hrs by serial dilution method (reference value: 12%)
# In short: (§2)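 Overnight cultures in PBS (1×10^7 CFU/mL) mixed 1:9 with healthy-volunteer human whole blood (1×10^6 CFU/mL final). Held 6 h at 37 °C; surviving CFU counted by serial dilution plating on TSA/TSB.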
# [9] = test system: Staphylococcus aureus subsp. aureus MW2; assay: Inhibition of CrtN in Staphylococcus aureus USA400 MW2 assessed as bacterial death by measuring survival rate measured after 6 hrs by serial dilution method (reference value: 20.67%); in short: as §2
# [10] = test system: Staphylococcus aureus LAC; assay: Inhibition of CrtN in Staphylococcus aureus USA300 LAC assessed as H2O2-induced bacterial death by measuring survival rate at 1 uM preincubated for 24 hrs followed by H2O2 addition measured after 30 mins by serial dilution method (reference value: 24%)
# [11] = test system: Staphylococcus aureus subsp. aureus MW2; assay: Inhibition of CrtN in Staphylococcus aureus USA400 MW2 assessed as H2O2-induced bacterial death by measuring survival rate at 1 uM preincubated for 24 hrs followed by H2O2 addition measured after 30 mins by serial dilution method (reference value: 26.3%)
# [12] = Tmax in Sprague-Dawley rat at 5 mg/kg, iv after 24 hrs by LC/MS/MS analysis; type: ADME, organism-based; conditions: in vivo
# In short: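 Male SD rats (230-260 g), six in total across routes. Single intravenous dose of 5 mg/kg in 10% castor oil/water. Blood sampled at various time points over 24 h. Compound concentration in blood quantified by LC-MS/MS.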
# [13] = Half life in Sprague-Dawley rat at 5 mg/kg, iv after 24 hrs by LC/MS/MS analysis; type: ADME, organism-based; conditions: in vivo
# In short: (§3)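 Male SD rats (230-260 g), six in total; compound in 10% castor oil/water given once IV at 5 mg/kg or PO at 10 mg/kg. Blood sampled at various time points over 24 h, and drug concentration measured by LC-MS/MS.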
# [14] = Half life in Sprague-Dawley rat at 10 mg/kg, po after 24 hrs by LC/MS/MS analysis; type: ADME, organism-based; conditions: in vivo; in short: as §3
# [15] = Tmax in Sprague-Dawley rat at 10 mg/kg, po after 24 hrs by LC/MS/MS analysis; type: ADME, organism-based; conditions: in vivo
# In short: (§4)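 Male SD rats (230-260 g), six in total across routes. Compound dissolved in 10% castor oil/water, given orally at 10 mg/kg, with an IV arm at 5 mg/kg for comparison. Blood sampled at various time points over 24 h. Blood concentrations measured by LC-MS/MS.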
# [16] = Cmax in Sprague-Dawley rat at 5 mg/kg, iv after 24 hrs by LC/MS/MS analysis; type: ADME, organism-based; set-up: dose 5 mg/kg, route intravenous; conditions: in vivo; in short: as §3
# [17] = Cmax in Sprague-Dawley rat at 10 mg/kg, po after 24 hrs by LC/MS/MS analysis; type: ADME, organism-based; set-up: dose 10 mg/kg, route oral; conditions: in vivo; in short: as §3
# [18] = AUC (0 to t) in Sprague-Dawley rat at 5 mg/kg, iv after 24 hrs by LC/MS/MS analysis; type: ADME, organism-based; set-up: dose 5 mg/kg, time < 24 hr, route intravenous; conditions: in vivo; in short: as §3
# [19] = AUC (0 to t) in Sprague-Dawley rat at 10 mg/kg, po after 24 hrs by LC/MS/MS analysis; type: ADME, organism-based; set-up: dose 10 mg/kg, time < 24 hr, route oral; conditions: in vivo; in short: as §3
# [20] = AUC (0 to infinity) in Sprague-Dawley rat at 5 mg/kg, iv after 24 hrs by LC/MS/MS analysis; type: ADME, organism-based; set-up: dose 5 mg/kg, time infinity, route intravenous; conditions: in vivo; in short: as §3
# [21] = AUC (0 to infinity) in Sprague-Dawley rat at 10 mg/kg, po after 24 hrs by LC/MS/MS analysis; type: ADME, organism-based; set-up: dose 10 mg/kg, time infinity, route oral; conditions: in vivo; in short: as §3
# [22] = Mean residence time (0 to t) in Sprague-Dawley rat at 5 mg/kg, iv after 24 hrs by LC/MS/MS analysis; type: ADME, organism-based; conditions: in vivo; in short: as §3
# [23] = Mean residence time (0 to t) in Sprague-Dawley rat at 10 mg/kg, po after 24 hrs by LC/MS/MS analysis; type: ADME, organism-based; conditions: in vivo; in short: as §3
# [24] = Mean residence time (0 to infinity) in Sprague-Dawley rat at 5 mg/kg, iv after 24 hrs by LC/MS/MS analysis; type: ADME, organism-based; conditions: in vivo; in short: as §3
# [25] = Mean residence time (0 to infinity) in Sprague-Dawley rat at 10 mg/kg, po after 24 hrs by LC/MS/MS analysis; type: ADME, organism-based; conditions: in vivo; in short: as §3
# [26] = Oral bioavailability in Sprague-Dawley rat at 10 mg/kg after 24 hrs by LC/MS/MS analysis; type: ADME, organism-based; conditions: in vivo; in short: as §4
SMILES,solubility [1] [µg/mL],other results
CN(C/C=C/C=C/c1ccc(-c2ccccc2)cc1)Cc1ccc2c(c1)OCCC2.O=S(=O)(O)O,1100,
CN(C/C=C/c1ccc(-c2ccccc2)cc1)Cc1ccc2c(c1)CCO2.O=C(O)/C=C\C(=O)O,1200,
CC(=O)O.CN(C/C=C/c1ccc(-c2ccccc2)cc1)Cc1ccc2c(c1)CCO2,4700,
CCOc1ccc(/C=C/CN(C)Cc2ccc3c(c2)OCCC3)cc1.Cl,10200,
COc1ccc(/C=C/CN(C)Cc2ccc3c(c2)CCCC3)cc1.Cl,900,
CN(C/C=C/c1ccc(-c2ccccc2)cc1)Cc1ccc2c(c1)CCO2.O=C(O)CCC(=O)O,3300,
Br.CN(C/C=C/c1ccc(-c2ccccc2)cc1)Cc1ccc2c(c1)CCO2,2200,
CN(C/C=C/C=C/c1ccc(-c2ccccc2)cc1)Cc1ccc2c(c1)OCCC2.Cl,3800,growth inhibition (GI) (Staphylococcus aureus [2]): Non-Toxic; growth inhibition (GI) (Staphylococcus aureus [3]): Non-Toxic; growth inhibition (GI) (Staphylococcus aureus [4]): Non-Toxic; growth inhibition (GI) (Staphylococcus aureus [5]): Non-Toxic
CCOc1ccc(/C=C/CN(C)Cc2ccc3c(c2)CCO3)cc1.Cl,11600,
CC(=O)O.CN(C/C=C/C=C/c1ccc(-c2ccccc2)cc1)Cc1ccc2c(c1)OCCC2,4100,
CN(C/C=C/c1ccc(-c2ccccc2)cc1)Cc1ccc2c(c1)CCO2,,fold change (FC) [6]: 10; fold change (FC) [7]: 10; Survival [8]: 0.12%; Survival [9]: 0.2%
CN(C/C=C/c1ccc(-c2ccccc2)cc1)Cc1ccc2c(c1)CCO2.O=P(O)(O)O,16200,
CN(C/C=C/C=C/c1ccc(-c2ccccc2)cc1)Cc1ccc2c(c1)OCCC2.O=P(O)(O)O,12900,
CN(C/C=C/c1ccc(C(F)(F)F)cc1)Cc1ccc2c(c1)OCCC2.Cl,13200,
CN(C/C=C/c1ccc(-c2ccccc2)cc1)Cc1ccc2c(c1)CCO2.O=C(O)CC(O)(CC(=O)O)C(=O)O,2300,
CN(C/C=C/c1ccc(C(F)(F)F)cc1)Cc1ccc2c(c1)CCCCC2.Cl,2600,
CN(C/C=C/C=C/c1ccc(-c2ccccc2)cc1)Cc1ccc2c(c1)OCCC2.O=C(O)C(O)C(O)C(=O)O,4600,
COc1ccc(/C=C/CN(C)Cc2ccc3c(c2)CCCCC3)cc1.Cl,1400 to 4100,
CN(C/C=C/c1ccc(-c2ccccc2)cc1)Cc1ccc2c(c1)CCO2.O=C(O)C(O)C(O)C(=O)O,5700,
CN(C/C=C/c1ccc(Cl)cc1)Cc1ccc2c(c1)OCCC2.Cl,11500,
CC(O)C(=O)O.CN(C/C=C/c1ccc(-c2ccccc2)cc1)Cc1ccc2c(c1)CCO2,6200,

SMILES,solubility [1] [µg/mL],other results
CN(C/C=C/c1ccc(Cl)cc1)Cc1ccc2c(c1)CCCC2.Cl,1900,
CN(C/C=C/C=C/c1ccc(-c2ccccc2)cc1)Cc1ccc2c(c1)OCCC2.O=C(O)C(F)(F)F,1700,
CC(O)C(=O)O.CN(C/C=C/C=C/c1ccc(-c2ccccc2)cc1)Cc1ccc2c(c1)OCCC2,6500,
CN(C/C=C/c1ccc(Br)cc1)Cc1ccc2c(c1)CCCCC2.Cl,600,
CN(C/C=C/C=C/c1ccc(-c2ccccc2)cc1)Cc1ccc2c(c1)OCCC2.O=C(O)CCC(=O)O,2300,
CN(C/C=C/C=C/c1ccc(-c2ccccc2)cc1)Cc1ccc2c(c1)OCCC2.O=C(O)/C=C\C(=O)O,1300,
CC(=O)N[C@@H](CS)C(=O)O,,Survival [10]: 54.7%; Survival [11]: 57%
CN(C/C=C/c1ccc(-c2ccccc2)cc1)Cc1ccc2c(c1)CCO2.O=S(=O)(O)O,1800,
CN(C/C=C/C=C/c1ccc(-c2ccccc2)cc1)Cc1ccc2c(c1)OCCC2,,fold change (FC) [6]: 10; fold change (FC) [7]: 10; Survival [8]: 0.23%; Survival [9]: 0.53%
CN(C/C=C/c1ccc(Br)cc1)Cc1ccc2c(c1)CCCC2.Cl,2000,
CN(C/C=C/c1ccc(-c2ccccc2)cc1)Cc1ccc2c(c1)CCO2.O=C(O)C(F)(F)F,1500,
CN(C/C=C/C=C/c1ccc(-c2ccccc2)cc1)Cc1ccc2c(c1)OCCC2.O=C(O)CC(O)(CC(=O)O)C(=O)O,1600,
Br.CN(C/C=C/C=C/c1ccc(-c2ccccc2)cc1)Cc1ccc2c(c1)OCCC2,2800,
CN(C/C=C/c1ccc(C(F)(F)F)cc1F)Cc1ccc2c(c1)CCO2.Cl,16300,
CN(C/C=C/c1ccc(Cl)cc1)Cc1ccc2c(c1)CCCCC2.Cl,1200,
CN(C/C=C/c1ccc(C(F)(F)F)cc1)Cc1ccc2c(c1)CCCC2.Cl,700,
CN(C/C=C/c1ccc(C(F)(F)F)cc1)Cc1ccc2c(c1)CCO2.Cl,14600,
CN(C/C=C/c1ccc(C(F)(F)F)cc1F)Cc1ccc2c(c1)OCCC2.Cl,15200,
CN(C/C=C/c1ccc(C(F)F)cc1)Cc1ccc2c(c1)OCCC2.Cl,16300,
CN(C/C=C/c1ccc(-c2ccccc2)cc1)Cc1ccc2c(c1)CCO2.Cl,4400,growth inhibition (GI) (Staphylococcus aureus [2]): Non-Toxic; growth inhibition (GI) (Staphylococcus aureus [3]): Non-Toxic; growth inhibition (GI) (Staphylococcus aureus [4]): Non-Toxic; growth inhibition (GI) (Staphylococcus aureus [5]): Non-Toxic; Tmax [12]: 4.98 min; half-life [13]: 2.27 h; half-life [14]: 1.7 h; Tmax [15]: 2 h; Cmax [16]: 2040 ng/mL; Cmax [17]: 41.8 ng/mL; AUC(0-t) at 24 h [18]: 1330 ng·h/mL; AUC(0-t) at 24 h [19]: 156 ng·h/mL; AUC(0-inf) [20]: 1360 ng·h/mL; AUC(0-inf) [21]: 177 ng·h/mL; MRT last at 24 h [22]: 0.9 h; MRT last at 24 h [23]: 2.61 h; MRT inf [24]: 1.13 h; MRT inf [25]: 3.28 h; bioavailability [26]: 6.5%
